Results published in ChEMBL document CHEMBL3856229, “Hybrid Antibiotic Overcomes Resistance in P. aeruginosa by Enhancing Outer Membrane Penetration and Reducing Efflux” (J Med Chem, 2016).
Calls of active or inactive are those of the source. No cut-off for these calls is given here.

What was measured:
[1] = test system: Escherichia coli; experiment: Antibacterial activity against fluoroquinolone resistant Escherichia coli isolate 90789 harboring beta-lactamase KPC-3/TEM-1; assay type: functional
[2] = test system: Acinetobacter baumannii; experiment: Antibacterial activity against Acinetobacter baumannii isolate CAN-ICU 63169 after 24 hrs by microtitre broth dilution method; assay type: functional; details: isolate CAN-ICU 63169, 24 h
[3] = test system: Pseudomonas aeruginosa; experiment: Antimotility activity against Pseudomonas aeruginosa PAO1 assessed as reduction in flagellum-dependent swimming motility after 20 hrs; assay type: functional
Outline: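 Swim plates (0.3% agar, dried and set for 60 min) were inoculated with PAO1 at OD600 1.0, with or without 0.25 µg/mL test agent. Plates were imaged after 20 h at 37 °C.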

[4] = test system: Pseudomonas aeruginosa; experiment: Antibacterial activity against pandrug-resistant Pseudomonas aeruginosa isolate 101243 in presence of <= 4 ug/ml of ciprofloxacin (reference value: 8 ug/ml); assay type: functional
[5] = test system: Pseudomonas aeruginosa; experiment: Induction of outer membrane permeabilization in Pseudomonas aeruginosa PAO1 assessed as accumulation of propidium iodide at 8 ug/ml after 3 to 4 hrs by fluorescence microscopy; assay type: functional
Outline: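 PAO1 cells were treated with 8 µg/mL for 3 h at 37 °C, then stained with the membrane-impermeable nucleic-acid dye propidium iodide. Fluorescence microscopy and DIC imaging were compared against untreated cells.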

[6] = test system: Streptococcus pneumoniae; experiment: Antibacterial activity against Streptococcus pneumoniae ATCC 49619 after 24 hrs by microtitre broth dilution method; assay type: functional; details: ATCC 49619, 24 h
[7] = test system: Pseudomonas aeruginosa; experiment: Potentiation of ciprofloxacin induced antibacterial activity against multidrug/extremely drug-resistant Pseudomonas aeruginosa isolate PA264-104354 assessed as ciprofloxacin MIC at <= […] ug/ml (reference value: […] to […] ug/ml); assay type: functional
[8] = test system: Pseudomonas aeruginosa; experiment: Potentiation of moxifloxacin induced antibacterial activity against pandrug-resistant Pseudomonas aeruginosa isolate 101243 assessed as moxifloxacin MIC at <= […] ug/ml (reference value: 8 ug/ml); assay type: functional
[9] = test system: Pseudomonas aeruginosa; experiment: Antimicrobial activity against Pseudomonas aeruginosa PAO1 assessed as cell membrane blebbing at 8 ug/ml after 3 to 4 hrs by uranyl acetate staining based transmission electron microscopy; assay type: functional
Outline: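 PAO1 in Mueller-Hinton broth was exposed to 8 µg/mL at 37 °C (3 h in the legend, 4 h in the text). Untreated cells were the reference. Morphology was imaged by transmission electron microscopy at 75 kV.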

[10] = test system: Pseudomonas aeruginosa; experiment: Antibacterial activity against Pseudomonas aeruginosa PAO1 assessed as fractional inhibitory concentration index after 18 hrs in presence of novobiocin by checkerboard method; assay type: functional
Outline: (§1)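 Checkerboard combinations of the hybrid with each partner antibiotic were tested against P. aeruginosa PAO1. Interaction is expressed as the fractional inhibitory concentration (FIC) index: ≤0.5 means synergy, 1–2 no interaction, ≥4 antagonism.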

[11] = test system: Pseudomonas aeruginosa; experiment: Antibacterial activity against Pseudomonas aeruginosa PAO1 assessed as fractional inhibitory concentration index after 18 hrs in presence of colistin by checkerboard method; assay type: functional; outline: as §1
[12] = test system: Escherichia coli; experiment: Antibacterial activity against Escherichia coli ATCC 25922 after 24 hrs by microtitre broth dilution method; assay type: functional; details: ATCC 25922, 24 h
[13] = test system: Pseudomonas aeruginosa; experiment: Antibacterial activity against multidrug/extremely drug-resistant Pseudomonas aeruginosa isolate PA260-97103 in presence of <= 4 ug/ml of moxifloxacin (reference value: 1 ug/ml); assay type: functional
[14] = Inhibition of circular DNA translation in Escherichia coli S30 extract after 60 mins by luciferase reporter gene assay
Outline: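 Translation was run in an E. coli S30 extract with a luciferase read-out. Luminescence is expressed as a percentage of the no-antibiotic control, taken as 100%.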

[15] = test system: Pseudomonas aeruginosa; experiment: Antibacterial activity against multidrug/extremely drug-resistant/Pseudomonas aeruginosa isolate PA260-97103 in presence of <= 4 ug/ml of ciprofloxacin (reference value: 1 ug/ml); assay type: functional
[16] = test system: Pseudomonas aeruginosa; experiment: Antibacterial activity against multidrug/extremely drug-resistant Pseudomonas aeruginosa isolate PA259-96918 in presence of <= 4 ug/ml of ciprofloxacin (reference value: 2 ug/ml); assay type: functional
[17] = Hemolytic activity in human erythrocytes at 1000 microg/ml after 30 mins by spectrometry; assay type: ADME, cell-based, Erythrocyte; details: read-out: Activity
[18] = test system: Pseudomonas aeruginosa; experiment: Antibacterial activity against gentamicin-resistant Pseudomonas aeruginosa isolate CAN-ICU 62308 after 24 hrs by microtitre broth dilution method; assay type: functional; details: isolate CAN-ICU 62308, 24 h
[19] = test system: Pseudomonas aeruginosa; experiment: Antibacterial activity against Pseudomonas aeruginosa PAO1 assessed as fractional inhibitory concentration index after 18 hrs in presence of minocycline by checkerboard method; assay type: functional; outline: as §1
[20] = test system: Pseudomonas aeruginosa; experiment: Antibacterial activity against multidrug/extremely drug-resistant Pseudomonas aeruginosa isolate PA262-101856 in presence of <= 4 ug/ml of moxifloxacin (reference value: 4 ug/ml); assay type: functional
[21] = test system: Staphylococcus epidermidis; experiment: Antibacterial activity against methicillin-resistant Staphylococcus epidermidis isolate CAN-ICU 61589 after 24 hrs by microtitre broth dilution method; assay type: functional; details: isolate CAN-ICU 61589, 24 h
[22] = test system: Pseudomonas aeruginosa; experiment: Antibacterial activity against multidrug-resistant/tobramycin-susceptible Pseudomonas aeruginosa isolate 86052; assay type: functional
[23] = test system: Pseudomonas aeruginosa; experiment: Potentiation of moxifloxacin induced antibacterial activity against multidrug/extremely drug-resistant Pseudomonas aeruginosa isolate PA260-97103 assessed as moxifloxacin MIC at <= […] ug/ml (reference value: […] to […] ug/ml); assay type: functional
[24] = test system: Pseudomonas aeruginosa; experiment: Antibacterial activity against multidrug-resistant/tobramycin-susceptible Pseudomonas aeruginosa isolate 83182; assay type: functional
[25] = test system: Pseudomonas aeruginosa; experiment: Antibacterial activity against Pseudomonas aeruginosa PAO1 assessed as fractional inhibitory concentration index after 18 hrs in presence of erythromycin by checkerboard method; assay type: functional; outline: as §1
[26] = test system: Escherichia coli; experiment: Antibacterial activity against amikacin-resistant Escherichia coli isolate CAN-ICU 63074 after 24 hrs by microtitre broth dilution method; assay type: functional; details: isolate CAN-ICU 63074, 24 h
[27] = test system: Pseudomonas aeruginosa; experiment: Antibacterial activity against pandrug-resistant Pseudomonas aeruginosa isolate 91433 in presence of <= 4 ug/ml of ciprofloxacin (reference value: 8 ug/ml); assay type: functional
[28] = test system: Escherichia coli; experiment: Antibacterial activity against fluoroquinolone resistant Escherichia coli isolate 85332 harboring beta-lactamase CTX-M-14/TEM-1; assay type: functional
[29] = test system: Pseudomonas aeruginosa; experiment: Antibacterial activity against extremely drug-resistant Pseudomonas aeruginosa isolate 104354 infected in Galleria mellonella assessed as larvae survival at 50 mg/kg administered as single dose measured after 24 hrs (reference value: 27 %); assay type: functional; details: isolate 104354, 24 h
Outline: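 Galleria mellonella larvae were infected with 10^6 CFU of XDR P. aeruginosa #104354, resistant to all antipseudomonal classes except colistin. A single injected drug dose was given 2 h post-infection: 50 mg/kg with survival read at 24 h, or 75 mg/kg with survival read at 96 h. Controls were infected untreated larvae and PBS-injected larvae. Two independent experiments of 15 larvae each (n = 30).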

[30] = test system: Staphylococcus aureus; experiment: Antibacterial activity against Staphylococcus aureus ATCC 29213 after 24 hrs by microtitre broth dilution method; assay type: functional; details: ATCC 29213, 24 h
[31] = test system: Pseudomonas aeruginosa; experiment: Antibacterial activity against Pseudomonas aeruginosa PAO1; assay type: functional
[32] = test system: Escherichia coli; experiment: Antibacterial activity against fluoroquinolone resistant Escherichia coli isolate 89439 harboring beta-lactamase CTX-M-15/OXA-1; assay type: functional
[33] = test system: Acinetobacter baumannii; experiment: Antibacterial activity against fluoroquinolone resistant Acinetobacter baumannii isolate ABO28; assay type: functional
[34] = test system: Pseudomonas aeruginosa; experiment: Antibacterial activity against multidrug/extremely drug-resistant/colistin-susceptible Pseudomonas aeruginosa isolate 262-101856; assay type: functional

**Q.** Which MIC [1] does the source give for `COc1c(N2C[C@@H]3CCCN(CCCCCCCCCCCCO[C@@H]4[C@@H](O[C@H]5O[C@H](CO)[C@@H](O)[C@H](N)[C@H]5O)[C@H](N)C[C@H](N)[C@H]4O[C@H]4O[C@H](CN)[C@@H](O)C[C@H]4N)[C@@H]3C2)c(F)cc2c(=O)c(C(=O)O)cn(C3CC3)c12.Cl.Cl.Cl.Cl.Cl` here?
**A.** Its MIC is at least 64 µg/mL.

**Q.** And the MIC [2]?
**A.** The MIC was 16 µg/mL.

**Q.** And the Activity [3]?
**A.** The Activity was “Dose-dependent effect”.

**Q.** And the MIC [4]?
**A.** The MIC was under 1 µg/mL.

**Q.** And the Activity [5]?
**A.** Its Activity is “Active”.

**Q.** What about the MIC [6] of the same molecule?
**A.** The MIC was 1 µg/mL.

**Q.** And the MIC [7]?
**A.** The MIC was 1 µg/mL.

**Q.** And the MIC [8]?
**A.** Its MIC is 0.06 µg/mL.

**Q.** What about the Activity [9] of the same molecule?
**A.** Its Activity is “Active”.

**Q.** What about the “fractional inhibitory concentration index (FICI)” value [10] of the same molecule?
**A.** Its value is 0.12.

**Q.** And the “fractional inhibitory concentration index (FICI)” value [11]?
**A.** Its value is 0.37.

**Q.** And the MIC [12]?
**A.** Its MIC is 0.5 µg/mL.

**Q.** And the MIC [13]?
**A.** Its MIC is 0.25 µg/mL.

**Q.** And the IC50 [14]?
**A.** Its IC50 is 4.7 µM.

**Q.** What about the MIC [15] of the same molecule?
**A.** The MIC was under 0.25 µg/mL.

**Q.** What about the MIC [16] of the same molecule?
**A.** The MIC was under 0.5 µg/mL.

**Q.** What about the hemolysis at 0.5 h, 1000 microg/ml [17] of the same molecule?
**A.** Its hemolysis at 0.5 h, 1000 microg/ml is under 2.5%.

**Q.** What about the MIC [18] of the same molecule?
**A.** Its MIC is 8 µg/mL.

**Q.** And the “fractional inhibitory concentration index (FICI)” value [19]?
**A.** The value was 0.15.

**Q.** What about the MIC [20] of the same molecule?
**A.** The MIC was under 1 µg/mL.

**Q.** What about the MIC [21] of the same molecule?
**A.** The MIC was 16 µg/mL.

**Q.** And the MIC [22]?
**A.** The MIC was 2 µg/mL.

**Q.** What about the MIC [23] of the same molecule?
**A.** The MIC was 1 µg/mL.

**Q.** And the MIC [24]?
**A.** The MIC was 8 µg/mL.

**Q.** What about the “fractional inhibitory concentration index (FICI)” value [25] of the same molecule?
**A.** Its value is 0.26.

**Q.** What about the MIC [26] of the same molecule?
**A.** The MIC was 4 µg/mL.

**Q.** What about the MIC [27] of the same molecule?
**A.** The MIC was under 1 µg/mL.

**Q.** What about the MIC [28] of the same molecule?
**A.** The MIC was at least 64 µg/mL.

**Q.** And the survival at 50 mg/kg [29]?
**A.** Its survival at 50 mg/kg is 100%.

**Q.** And the MIC [30]?
**A.** The MIC was 1 µg/mL.

**Q.** What about the MIC [31] of the same molecule?
**A.** Its MIC is 4 µg/mL.

**Q.** What about the MIC [32] of the same molecule?
**A.** Its MIC is at least 64 µg/mL.

**Q.** What about the MIC [33] of the same molecule?
**A.** Its MIC is 8 to 64 µg/mL.

**Q.** What about the MIC [34] of the same molecule?
**A.** The MIC was 4 µg/mL.
